Results on six compounds are retold here after ChEMBL document CHEMBL1157718, “Characterization of non-lipid autotaxin inhibitors” (Bioorg Med Chem, 2010).

The target of experiment [1] is T1, Autotaxin (Homo sapiens, UniProt Q13822). In words: Competitive-type inhibition of autotaxin-mediated FS3 hydrolysis by Michaelis-Menten analysis. The method in brief:
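ATX from ~10-fold concentrated serum-free conditioned medium of MDA-MB-435 cells. […] Buffer was 50 mM Tris pH 8.0 with salts and 30 µM charcoal-stripped BSA, 37 °C, fluorescence read every 2 min at ex 485/em 528. Initial rates were fitted to inhibition models, and the mechanism was assigned by lowest average percent residuals.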

Experiment [2] has as its target T1, Autotaxin. In words: Noncompetitive inhibition of autotaxin-mediated pNP-TMP hydrolysis by Michaelis-Menten analysis. The method in brief:
(§1)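 ATX from ~10-fold concentrated serum-free conditioned medium of MDA-MB-435 cells, used without further manipulation. […] Absorbance at 405 nm read every 2 min gave initial rates. Km came from zero-inhibitor data. Ki (free enzyme) and K'i (enzyme–substrate complex) were fitted by non-linear models, and the mechanism was assigned by the lowest average percent residuals.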

For experiment [3], the target named is T1, Autotaxin. In words: Noncompetitive inhibition of autotaxin-mediated pNP-TMP hydrolysis by Michaelis-Menten analysis for enzyme-substrate complex. The procedure, abridged:
as §1

The target of experiment [4] is T2, Glycerophosphocholine cholinephosphodiesterase ENPP6 (Homo sapiens) (UniProt Q6UWR7).
T2 sequence (whole entry): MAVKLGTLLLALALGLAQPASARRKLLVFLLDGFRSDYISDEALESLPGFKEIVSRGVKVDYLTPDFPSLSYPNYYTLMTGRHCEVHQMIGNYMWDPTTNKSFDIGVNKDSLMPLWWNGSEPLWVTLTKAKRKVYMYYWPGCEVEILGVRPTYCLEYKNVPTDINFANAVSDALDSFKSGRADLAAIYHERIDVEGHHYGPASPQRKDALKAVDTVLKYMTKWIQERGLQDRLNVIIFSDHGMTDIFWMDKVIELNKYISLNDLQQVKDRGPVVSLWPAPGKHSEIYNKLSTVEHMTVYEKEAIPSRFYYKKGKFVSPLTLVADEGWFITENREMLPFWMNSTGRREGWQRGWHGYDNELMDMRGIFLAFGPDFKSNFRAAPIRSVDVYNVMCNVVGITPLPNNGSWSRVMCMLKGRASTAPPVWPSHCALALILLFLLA
The experiment can be described thus: Inhibition of NPP6 expressed in human HEK293 cells at 10 uM. The format is cell-based. The procedure, abridged:
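Enzyme was soluble NPP6 in unconcentrated serum-free conditioned medium from transiently transfected HEK293 cells (48 h), making up one-third of the assay volume. Substrate was pNPPC at […] in 100 mM Tris-HCl pH 9.0, 500 mM NaCl, 0.05% Triton X-100, with inhibitor at 10 µM. A405 was read every 2 min and reported at 1 h, blank-subtracted and normalized to vehicle. Mean ± SD of ≥3 wells.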

Experiment [5] concerns the target T3, Ectonucleotide pyrophosphatase/phosphodiesterase family member 7 (Homo sapiens) (UniProt Q6UWV6).
T3 sequence (whole entry): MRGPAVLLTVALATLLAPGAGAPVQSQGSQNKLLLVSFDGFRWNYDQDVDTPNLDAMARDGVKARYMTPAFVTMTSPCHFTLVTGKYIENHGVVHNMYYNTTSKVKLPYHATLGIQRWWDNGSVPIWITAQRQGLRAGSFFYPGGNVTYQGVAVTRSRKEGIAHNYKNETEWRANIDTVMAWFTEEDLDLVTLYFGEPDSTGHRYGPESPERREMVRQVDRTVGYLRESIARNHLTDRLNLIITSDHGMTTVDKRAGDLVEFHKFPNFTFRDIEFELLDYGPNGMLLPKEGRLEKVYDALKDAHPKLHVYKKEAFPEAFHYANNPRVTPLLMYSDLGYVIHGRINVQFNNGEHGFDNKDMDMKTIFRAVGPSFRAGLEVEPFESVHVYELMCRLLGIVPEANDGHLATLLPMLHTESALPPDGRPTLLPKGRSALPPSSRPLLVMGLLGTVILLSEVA
In words: Inhibition of NPP7 expressed in human HEK293 cells at 10 uM. The format is cell-based. The method in brief:
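Enzyme was soluble NPP7 in concentrated (10 kDa cutoff) serum-free conditioned medium from transiently transfected HEK293 cells, making up one-third of the assay volume. Substrate was pNPPC at […] in 50 mM Tris-HCl pH 8.5, 150 mM NaCl, 10 mM taurocholic acid, no EDTA, with inhibitor at 10 µM. A405 was read every 2 min and reported at 1 h, normalized to vehicle after blank subtraction. Mean ± SD of ≥3 wells.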

Experiment [6] has as its target T1, Autotaxin.
Experiment [7] concerns the target T1, Autotaxin. The source holds these as a separate data set.
Experiment [8] concerns the target T1, Autotaxin. The source holds these as a separate data set.
Experiment [9] concerns the target T1, Autotaxin. The source holds these as a separate data set.

The source made the active and inactive calls.

For `CCn1cc(C(=O)O)c(=O)c2cnc(N3CCN(C(=S)Nc4cc(Cl)cc(Cl)c4)CC3)nc21`, the inhibition constant Ki on Autotaxin [1] amounted to 1.9 µM; on Autotaxin [2] it was 6.5 µM; at Autotaxin [3], 6.5 µM. Further, the inhibition entry in experiment [4] and in experiment [5] was “inactive” in each case. For the same compound, on Autotaxin [6], the half-inhibitory concentration (IC50) is 1.2 µM.
Compound `O=C(O)c1ccc(CN2C(=O)c3ccc(C(=O)c4ccc5c(c4)C(=O)N(Cc4ccc(C(=O)O)cc4)C5=O)cc3C2=O)cc1` registered a Ki at Autotaxin [1] of 5 µM. Further, the inhibition result in [4] and in experiment [5] was “inactive” in each case. The same compound displayed an IC50 on Autotaxin [7] of 12.8 µM.
For `CCn1cc(C(=O)O)c(=O)c2cnc(N3CCN(C(=S)NC(=O)C4c5ccccc5Oc5ccccc54)CC3)nc21`, the inhibition entry in experiment [4] and in [5] was “inactive” throughout.
For the compound `CCn1c(SCC(=O)Nc2ccc(C(=O)O)cc2)nc2nc3c(cc2c1=O)CCCC3`, the inhibition entry in experiment [4] and in [5] was “inactive” in each case.
On to `O=C(O)c1cccc(NC(=O)c2ccc3c(c2)C(=O)N(c2ccc(/N=N/c4ccccc4)cc2)C3=O)c1`, for which the inhibition result in experiment [4] and in experiment [5] was “inactive” in each case. The compound also returned an IC50 on Autotaxin [7] of 12.8 µM. Also, the values for the Ki at Autotaxin [8] and at Autotaxin [9] were 15.1 µM and 40.3 µM, respectively.
Take `O=C(O)c1ccc(Oc2ccc(C(=O)c3ccc4c(c3)C(=O)N(c3cccc5ccccc35)C4=O)cc2)cc1`: the inhibition entry in [4] and in [5] was “inactive” in each case. The IC50 on Autotaxin [7] and at Autotaxin [6] was 6.8 µM in each case. Besides, the Ki on Autotaxin [8] amounted to 5.8 µM; at Autotaxin [9], 32.3 µM.

The term Ki denotes the equilibrium dissociation constant of an inhibitor or competing ligand from its target. Usually IC50 stands for the midpoint of a concentration-inhibition curve.
